Data from ChEMBL document CHEMBL5331142, “Novel 1,4-Dihydropyridines as Specific Binders and Activators of SIRT3 Impair Cell Viability and Clonogenicity and Downregulate Hypoxia-Induced Targets in Cancer Cells” (J Med Chem, 2023).
The source made the active and inactive calls. The rule behind the calls is not given here.

Key:
[1] = biological target: T1, NAD-dependent protein deacetylase sirtuin-3, mitochondrial (Homo sapiens) (UniProt Q9NTG7); assay: Activation of N-terminal his-tagged human SIRT3 (114 to 380 residues) deacylation activity expressed in Escherichia coli at 10 uM using ACS2-acK642 as substrate in presence of NAD+ by NADH oxidation-coupled enzymatic assay; settings: filed as activator
T1 sequence (whole entry): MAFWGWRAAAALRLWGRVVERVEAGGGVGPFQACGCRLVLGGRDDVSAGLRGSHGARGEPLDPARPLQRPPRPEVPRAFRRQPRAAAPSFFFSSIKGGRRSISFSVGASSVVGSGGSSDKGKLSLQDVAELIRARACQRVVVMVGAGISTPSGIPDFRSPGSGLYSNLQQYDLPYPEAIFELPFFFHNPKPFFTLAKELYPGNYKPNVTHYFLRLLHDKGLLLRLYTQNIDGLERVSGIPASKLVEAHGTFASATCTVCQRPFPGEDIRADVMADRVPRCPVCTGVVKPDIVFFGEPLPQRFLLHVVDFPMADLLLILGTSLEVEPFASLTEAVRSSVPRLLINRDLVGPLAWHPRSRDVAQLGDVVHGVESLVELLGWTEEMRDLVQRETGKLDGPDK
Outline: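 Coupled PncA/GDH deacylation assay following NADPH oxidation to NADP+. 1.5 μM sirtuin, 50 μM substrate peptide, 100 μM NAD+, compound at 10 μM, 5% final DMSO. Isoform-specific physiological substrates: p53-acK381 (SIRT1), […] (SIRT2), ACS2-acK642 (SIRT3), CPS1-succK537 (SIRT5). Sirtuins expressed in E. coli, Ni-NTA purified, tag cleaved, then size-exclusion chromatography.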

[2] = biological target: T1, NAD-dependent protein deacetylase sirtuin-3, mitochondrial (Homo sapiens); assay: Activation of human SIRT3 overexpressing in human MDA-MB-231 cells assessed as increase in GDH activity at 50 uM incubated for 4 hrs by absorbance assay; type: cell-based; settings: filed as activator
Outline: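 MDA-MB-231 cells exposed 4 h to 50 μM compound. 10^6 cells lysed in GDH assay buffer for 10 min on ice. Supernatant mixed with developer and glutamate, incubated 3 min at 37 °C, absorbance read at 450 nm with buffer blank subtracted. SIRT3-overexpressing MDA-MB-231 cells served as reference.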

[3] = biological target: T1, NAD-dependent protein deacetylase sirtuin-3, mitochondrial (Homo sapiens); assay: Activation of N-terminal his-tagged human SIRT3 (114 to 380 residues) deacylation activity expressed in Escherichia coli at 100 uM using ACS2-acK642 as substrate in presence of NAD+ by NADH oxidation-coupled enzymatic assay
Outline: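 Coupled PncA/GDH deacylation assay following NADPH oxidation to NADP+. 1.5 μM SIRT3 (E. coli-expressed, tag removed) with 50 μM ACS2-acK642 peptide and 100 μM NAD+, compound at 100 μM, 5% final DMSO.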

Row | Structure (SMILES) | Activity [1] | Activity [2] | Activity ([3]; filed as activator) | Activity [3]
1 | CCOC(=O)C1=CN(C(=O)c2cc(OC)c(OC)c(OC)c2)C=C(C(=O)OCC)C1c1ccccc1 | 128% | 175% | 269% | –
2 | CCOC(=O)C1=CN(C(=O)c2cccc(F)c2)C=C(C(=O)OCC)C1c1ccccc1 | 120% | – | 196% | –
3 | CCOC(=O)C1=CN(C(=O)c2cccc([N+](=O)[O-])c2)C=C(C(=O)OCC)C1c1ccccc1 | 120% | – | – | –
4 | CCOC(=O)C1=CN(C(=O)c2cccc(Br)c2)C=C(C(=O)OCC)C1c1ccccc1 | 120% | – | 214% | –
5 | CCOC(=O)C1=CN(C(=O)c2ccccc2)C=C(C(=O)OCC)C1c1ccccc1 | 157% | – | 188% | –
6 | CCOC(=O)C1=CN(C(=O)c2ccco2)C=C(C(=O)OCC)C1c1ccccc1 | 120% | – | – | –
7 | CCOC(=O)C1=CN(C(=O)c2ccc(Br)cc2)C=C(C(=O)OCC)C1c1ccccc1 | 120% | – | 184% | –
8 | CCOC(=O)C1=CN(C(=O)c2ccsc2)C=C(C(=O)OCC)C1c1ccccc1 | 120% | – | – | inactive
9 | CCOC(=O)C1=CN(C(=O)Cc2ccccc2)C=C(C(=O)OCC)C1c1ccccc1 | 176% | – | Active | –
